Reference: PMC3187937 (Biochemistry, 2011)
Values joined by “and” are separate entries in the source; they are usually repeats but may differ in a detail not shown here. Identical values can stand only once. Like-named read-outs stand apart in the source and are kept apart here.

Assays:
[1] = target: T1, purified R. capsulatus wild-type cyt bc1 (Rhodobacter capsulatus, UniProt D5ANZ3); assay: Zn^2+ inhibition kinetics of DBH2:cyt c reductase activity, wild-type enzyme; format: biochemical; conditions: 40 mM Tris-HCl buffer pH 7.5, single homogeneous inhibition site fit, free Zn^2+
T1 sequence (D5ANZ3 1-437): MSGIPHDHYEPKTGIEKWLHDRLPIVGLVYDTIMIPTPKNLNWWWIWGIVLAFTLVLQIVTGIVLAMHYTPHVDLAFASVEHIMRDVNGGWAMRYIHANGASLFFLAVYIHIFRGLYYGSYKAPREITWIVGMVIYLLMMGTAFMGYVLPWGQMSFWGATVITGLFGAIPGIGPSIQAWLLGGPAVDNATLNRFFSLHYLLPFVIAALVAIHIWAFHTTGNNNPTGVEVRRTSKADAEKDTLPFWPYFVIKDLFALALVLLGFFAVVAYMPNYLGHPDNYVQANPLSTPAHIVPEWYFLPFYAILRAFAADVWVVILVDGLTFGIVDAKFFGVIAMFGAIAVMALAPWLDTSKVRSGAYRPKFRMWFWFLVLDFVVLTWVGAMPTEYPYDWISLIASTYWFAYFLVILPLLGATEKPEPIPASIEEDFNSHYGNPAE
T1 sequence (D5ANZ2 1-191 partner): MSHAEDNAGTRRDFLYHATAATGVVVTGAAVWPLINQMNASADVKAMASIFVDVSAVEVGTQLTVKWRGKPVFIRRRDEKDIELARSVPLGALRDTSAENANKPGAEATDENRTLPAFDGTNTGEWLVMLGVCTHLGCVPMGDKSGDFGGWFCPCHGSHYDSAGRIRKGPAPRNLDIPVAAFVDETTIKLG
T1 sequence (D5ANZ4 22-279 partner): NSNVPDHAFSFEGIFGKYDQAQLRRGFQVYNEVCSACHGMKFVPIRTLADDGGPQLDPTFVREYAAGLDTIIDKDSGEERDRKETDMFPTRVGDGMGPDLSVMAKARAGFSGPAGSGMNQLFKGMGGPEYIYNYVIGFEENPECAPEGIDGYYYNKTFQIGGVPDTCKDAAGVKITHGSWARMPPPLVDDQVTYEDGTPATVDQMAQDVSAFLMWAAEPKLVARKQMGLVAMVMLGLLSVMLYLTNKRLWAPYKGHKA

[2] = target: purified R. capsulatus cyt b E295V mutant cyt bc1 (Rhodobacter capsulatus, UniProt D5ANZ3, E295V); assay: Zn^2+ inhibition kinetics of DBH2:cyt c reductase activity, E295V mutant enzyme; format: biochemical
purified R. capsulatus cyt b E295V mutant cyt bc1, sequence (D5ANZ3 whole entry E295V, one chain of several): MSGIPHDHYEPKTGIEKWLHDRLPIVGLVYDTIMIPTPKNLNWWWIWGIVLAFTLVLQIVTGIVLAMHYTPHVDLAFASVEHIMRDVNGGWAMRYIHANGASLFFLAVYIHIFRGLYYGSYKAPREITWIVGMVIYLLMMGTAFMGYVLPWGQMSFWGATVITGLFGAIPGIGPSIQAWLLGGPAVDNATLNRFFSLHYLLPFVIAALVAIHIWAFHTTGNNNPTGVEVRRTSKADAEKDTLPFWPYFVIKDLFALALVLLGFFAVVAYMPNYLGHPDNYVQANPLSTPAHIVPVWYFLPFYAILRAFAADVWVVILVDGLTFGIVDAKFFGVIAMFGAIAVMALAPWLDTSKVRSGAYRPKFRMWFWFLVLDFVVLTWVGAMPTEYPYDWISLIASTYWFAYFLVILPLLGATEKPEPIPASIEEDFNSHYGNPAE

[3] = target: T2, wild-type cyt bc1 (Rhodobacter capsulatus, UniProt D5ANZ3); assay: Isothermal titration calorimetry of Zn^2+ binding, wild-type enzyme
T2 sequence (D5ANZ3 1-437): T1 sequence (D5ANZ3 1-437)
T2 sequence (D5ANZ2 1-191 partner): T1 sequence (D5ANZ2 1-191 partner)
T2 sequence (D5ANZ4 22-279 partner): T1 sequence (D5ANZ4 22-279 partner)

[4] = target: E295V mutant cyt bc1 (Rhodobacter capsulatus, UniProt D5ANZ3, E295V); format: binding
E295V mutant cyt bc1, sequence (D5ANZ3 whole entry E295V, one chain of several): as above

[5] = target: T3, hemes of R. capsulatus cyt bc1 (Rhodobacter capsulatus, UniProt D5ANZ3)
T3 sequence (D5ANZ3 1-437): T1 sequence (D5ANZ3 1-437)
T3 sequence (D5ANZ2 1-191 partner): T1 sequence (D5ANZ2 1-191 partner)
T3 sequence (D5ANZ4 22-279 partner): T1 sequence (D5ANZ4 22-279 partner)

[6] = target: bovine cyt bc1; conditions: cited from earlier work
[7] = target: bovine cyt bc1; conditions: cited from earlier work; remark: listed apart in the source
[8] = target: chicken cyt bc1; conditions: avian; ref [25]; cited from earlier work
[9] = target: T4, R. capsulatus wild-type cyt bc1 (Rhodobacter capsulatus, UniProt D5ANZ3); assay: Michaelis-Menten kinetics of DBH2:cyt c reductase, wild-type enzyme; format: biochemical; conditions: DBH2 as substrate
T4 sequence (D5ANZ3 1-437): T1 sequence (D5ANZ3 1-437)
T4 sequence (D5ANZ2 1-191 partner): T1 sequence (D5ANZ2 1-191 partner)
T4 sequence (D5ANZ4 22-279 partner): T1 sequence (D5ANZ4 22-279 partner)
Procedure, shortened: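 Enzyme purified by DDM solubilisation of chromatophore membranes from respiratory-grown cells, then DEAE and Sephacryl S400 chromatography. Assay: 2.3 nM enzyme with 40 μM horse heart cyt c, 2 mM KCN and 0.1 g/L DDM in 50 mM sodium phosphate pH 7.4, stirred at 20 °C. DBH₂ in DMSO was varied from 0.5 to 40 μM. Initial cyt c reduction rate read at 550 nm over 1 min. Km and Vmax came from double-reciprocal plots and Michaelis-Menten fitting.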

[10] = target: R. capsulatus E295V mutant cyt bc1 (Rhodobacter capsulatus, UniProt D5ANZ3, E295V); assay: Michaelis-Menten kinetics of DBH2:cyt c reductase, E295V mutant enzyme; format: biochemical; conditions: DBH2 as substrate
R. capsulatus E295V mutant cyt bc1, sequence (D5ANZ3 whole entry E295V, one chain of several): as above

[11] = E295V, blind fit, two-site model

[Zn+2] [Zn^2+]
Ki [1]: 900 nM | Ki ([2]; 40 mM Tris-HCl buffer pH 7.5, single site fit, free Zn^2+): 2600 nM | residual activity ([2]; [Zn^2+] > 0.2 mM): 30% | ΔH1 ([3]; high affinity site): -5.6 ± 0.2 kcal/mol | ΔH2 ([3]; lower affinity sites): -1.4 ± 0.2 kcal/mol | Kd ([3]; read-out: KD1 (high affinity site), two-site model): 500 ± 70 nM | Kd ([3]; read-out: KD2 (lower affinity sites), two-site model): 6800 ± 900 nM | Kd ([3]; read-out: KD (high affinity site), two-site model): 500 nM | Kd ([3]; read-out: KD (lower affinity sites), two-site model): 6800 nM | n1, stoichiometry of high affinity site ([3]; sites per protein complex): 1.13 ± 0.03 | n2, number of lower affinity binding sites ([3]; sites per protein complex): 3.7 ± 0.2 | n1 [4, 11]: 1.97 ± 0.08 | n2, low affinity binding sites per cyt bc1 [4, 11]: 7.1 ± 0.3 | ΔH1 [4, 11]: -9.9 ± 0.7 kcal/mol | ΔH2 [4, 11]: -2.6 ± 0.3 kcal/mol | n2, number of low affinity sites ([4]; E295V, n1 = 1 fixed): 9.1 ± 0.5 | ΔH1 ([4]; E295V, n1 = 1 fixed): -28 ± 4 kcal/mol | ΔH2 ([4]; E295V, n1 = 1 fixed): -0.9 ± 0.5 kcal/mol | Kd ([4]; read-out: KD1 (high affinity site), E295V, two-site model with n1 = 1 fixed): 1000 ± 360 nM | Kd ([4]; read-out: KD2 (low affinity sites), E295V, n1 = 1 fixed): 3500 ± 1600 nM | Kd ([4]; read-out: KD2, E295V, blind fit, two-site model): 5810 ± 1220 nM | change of KD1 of high affinity site in E295V compared to wild type ([4]; unitary stoichiometry assumed): increase by a factor of two | effect on midpoint potentials of the b-type hemes ([5]; wild type, 200 μM Zn^2+, oxidative titration, pH 8.0): does not significantly affect | effect on oxidation rate ([5]; with Zn^2+ added, +500 mV vs SHE): remained unaffected | time to fully reduced samples after application of the reducing potential ([5]; with Zn^2+ added, −500 mV vs SHE, within 7 minutes without Zn^2+): 10 min | Ki ([6]; pH 7.0, ref [39]): 100 nM | Complete inhibition (Zn^2+ concentration) ([6]; ref [39]): [Zn^2+] > 5 μM | Kd ([7]; pH 7.0, first value of cell, ref [39]): 100 nM | Kd ([7]; read-out: KD (second value), second value of cell, ref [39]): > 2000 nM | Ki [8]: 3000 nM

CCCCCCCCCCc1c(C)c(O)c(OC)c(OC)c1O [DBH2, Decylbenzohydroquinone]
Kcat [9]: 85.2 ± 13.1 s⁻¹ | Vmax [9]: 42.4 µmol/min/mg and 42.4 ± 0.8 µmol/min/mg | Km ([9]; purified enzyme): 4.9 ± 0.2 µM | Vmax of E295V relative to wild type (fold lower) ([10]; steady-state): 4 fold | Kcat ([10]; E295V): 34.3 ± 4.5 s⁻¹ | Vmax ([10]; E295V): 10.6 ± 0.4 µmol/min/mg | Km ([10]; E295V, purified enzyme): 3.1 ± 0.4 µM
